Assay results from ChEMBL document CHEMBL4190407, “Identification of Morpholino Thiophenes as Novel Mycobacterium tuberculosis Inhibitors, Targeting QcrB” (J Med Chem, 2018).
pIC50: −log10 of the molar value. Values after ≈ are worked out from the molar mass of the structure shown. Active and inactive are the calls of the source. The calls are words filed in the database; no cut-off is given here.

Columns and labels:
[1] = Intrinsic clearance in CD-1 mouse liver microsomes in presence of NADPH up to 30 mins by UPLC-MS/MS analysis; type: ADME, microsome; conditions: 0.5 h
[2] = tested on: Mycobacterium tuberculosis; assay: Antimycobacterial activity against Mycobacterium tuberculosis H37Rv ATCC 25618 after 5 days; type: functional; conditions: H37Rv ATCC 25618, 120 h
Procedure, shortened: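 Growth measured in Middlebrook 7H9 with 10% OADC and 0.05% Tween 80 under aerobic conditions, covering H37Rv (ATCC 25618) and QcrB mutant strains. Growth read after 5 days at 37 °C. MIC90 is the concentration giving 90% growth inhibition, obtained by curve fitting (Levenberg–Marquardt). Mean ± SD of at least two independent experiments.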

Vero [3] = assay: Cytotoxicity against African green monkey Vero cells assessed as growth inhibition measured after 2 days by CellTiter-Glo assay; type: cell-based; conditions: Chlorocebus sabaeus, 48 h
[4] = molecular target: Cytochrome bc1 complex cytochrome b subunit (Mycobacterium tuberculosis (strain ATCC 25618 / H37Rv)) (UniProt P9WP37); assay: Inhibition of QcrB in Mycobacterium tuberculosis H37Rv ATCC 25618 assessed as reduction in ATP level measured up to 0.1 uM after 24 hrs by BacTiter-Glo assay
Sequence of Cytochrome bc1 complex cytochrome b subunit (Mycobacterium tuberculosis (strain ATCC 25618 / H37Rv)) (P9WP37 whole entry, one chain of several): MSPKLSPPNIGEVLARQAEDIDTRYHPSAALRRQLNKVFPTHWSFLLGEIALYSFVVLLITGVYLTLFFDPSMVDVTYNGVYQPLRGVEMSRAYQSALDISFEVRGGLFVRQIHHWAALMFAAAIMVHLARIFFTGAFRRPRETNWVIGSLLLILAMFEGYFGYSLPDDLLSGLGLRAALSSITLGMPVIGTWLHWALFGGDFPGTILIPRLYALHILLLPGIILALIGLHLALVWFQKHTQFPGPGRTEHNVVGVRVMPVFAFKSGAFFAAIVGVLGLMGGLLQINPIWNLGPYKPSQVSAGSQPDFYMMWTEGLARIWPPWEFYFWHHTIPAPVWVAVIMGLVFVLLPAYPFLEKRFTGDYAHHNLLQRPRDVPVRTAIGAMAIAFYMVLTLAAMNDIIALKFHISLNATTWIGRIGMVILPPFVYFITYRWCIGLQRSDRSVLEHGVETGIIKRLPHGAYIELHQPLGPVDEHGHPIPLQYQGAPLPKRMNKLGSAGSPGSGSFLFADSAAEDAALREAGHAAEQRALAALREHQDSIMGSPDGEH
Procedure, shortened: (§1)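 H37Rv exposed to compounds for 24 h. Intrabacterial ATP measured by BacTiter-Glo as relative luminescence units, with growth followed by OD590. Representative of 2 independent experiments.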

Mus musculus [5] = assay: AUC in C57 Black mouse at 3 mg/kg, iv administered as bolus dose by UPLC-MS/MS analysis; type: ADME, organism-based; conditions: in vivo
Mus musculus [6] = assay: In vivo drug metabolism in C57 Black mouse assessed as oxidation of morpholine at 3 mg/kg, iv administered as bolus dose or 10 mg/kg, po via gavage by UPLC-MS/MS analysis; type: ADME, organism-based
Mus musculus [7] = assay: In vivo drug metabolism in C57 Black mouse assessed as de-ethylation at 3 mg/kg, iv administered as bolus dose or 10 mg/kg, po via gavage by UPLC-MS/MS analysis; type: ADME, organism-based
Mus musculus [8] = assay: Toxicity in C57BL/6 mouse infected with Mycobacterium tuberculosis H37Rv at 100 mg/kg, po for 4 consecutive days starting from day 5 post infection; type: organism-based; conditions: in vivo
[9] = molecular target: Cytochrome bc1 complex cytochrome b subunit (Mycobacterium tuberculosis (strain ATCC 25618 / H37Rv)) (UniProt P9WP37); assay: Inhibition of QcrB in Mycobacterium tuberculosis H37Rv ATCC 25618 assessed as reduction in ATP level measured after 24 hrs by BacTiter-Glo assay; procedure, shortened: as §1
[10] = Clearance in human liver microsomes; type: ADME, microsome
Cytochrome P450 2D6 = Cytochrome P450 2D6 (Homo sapiens, UniProt P10635); assay: Inhibition of CYP2D6 (unknown origin); type: ADME
Sequence of Cytochrome P450 2D6 (P10635 whole entry): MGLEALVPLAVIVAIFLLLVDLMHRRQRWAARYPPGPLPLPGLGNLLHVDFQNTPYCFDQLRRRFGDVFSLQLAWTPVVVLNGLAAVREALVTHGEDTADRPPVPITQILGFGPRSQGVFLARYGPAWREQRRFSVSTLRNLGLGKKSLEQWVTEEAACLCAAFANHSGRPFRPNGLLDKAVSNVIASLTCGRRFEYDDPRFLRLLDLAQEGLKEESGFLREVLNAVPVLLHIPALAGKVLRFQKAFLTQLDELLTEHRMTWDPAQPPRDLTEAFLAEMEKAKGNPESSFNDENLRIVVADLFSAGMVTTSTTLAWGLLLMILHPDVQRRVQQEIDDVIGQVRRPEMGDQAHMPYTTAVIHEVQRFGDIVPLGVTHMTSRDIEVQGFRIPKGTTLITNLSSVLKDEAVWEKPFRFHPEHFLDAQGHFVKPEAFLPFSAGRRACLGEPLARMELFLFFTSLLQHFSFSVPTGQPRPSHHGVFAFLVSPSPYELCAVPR

Cytochrome P450 2C9 = Cytochrome P450 2C9 (Homo sapiens, UniProt P11712); assay: Inhibition of CYP2C9 (unknown origin); type: ADME
Sequence of Cytochrome P450 2C9 (P11712 whole entry): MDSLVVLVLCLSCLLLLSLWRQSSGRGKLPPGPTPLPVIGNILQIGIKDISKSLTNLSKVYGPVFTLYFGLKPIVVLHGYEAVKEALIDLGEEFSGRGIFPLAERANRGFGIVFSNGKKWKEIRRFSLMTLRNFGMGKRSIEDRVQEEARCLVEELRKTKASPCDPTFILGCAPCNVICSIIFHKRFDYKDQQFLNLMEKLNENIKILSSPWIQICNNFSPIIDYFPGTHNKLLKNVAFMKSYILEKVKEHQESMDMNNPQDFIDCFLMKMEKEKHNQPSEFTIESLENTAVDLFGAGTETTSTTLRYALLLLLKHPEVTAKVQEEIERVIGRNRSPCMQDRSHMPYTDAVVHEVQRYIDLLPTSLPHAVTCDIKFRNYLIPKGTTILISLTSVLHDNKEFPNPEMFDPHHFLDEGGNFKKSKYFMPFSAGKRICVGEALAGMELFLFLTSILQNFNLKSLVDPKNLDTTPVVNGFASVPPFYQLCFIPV

Cytochrome P450 1A2 = molecular target: T1, Cytochrome P450 1A2 (Homo sapiens, UniProt P05177); assay: Inhibition of CYP1A2 (unknown origin); type: ADME
T1 sequence (P05177 whole entry): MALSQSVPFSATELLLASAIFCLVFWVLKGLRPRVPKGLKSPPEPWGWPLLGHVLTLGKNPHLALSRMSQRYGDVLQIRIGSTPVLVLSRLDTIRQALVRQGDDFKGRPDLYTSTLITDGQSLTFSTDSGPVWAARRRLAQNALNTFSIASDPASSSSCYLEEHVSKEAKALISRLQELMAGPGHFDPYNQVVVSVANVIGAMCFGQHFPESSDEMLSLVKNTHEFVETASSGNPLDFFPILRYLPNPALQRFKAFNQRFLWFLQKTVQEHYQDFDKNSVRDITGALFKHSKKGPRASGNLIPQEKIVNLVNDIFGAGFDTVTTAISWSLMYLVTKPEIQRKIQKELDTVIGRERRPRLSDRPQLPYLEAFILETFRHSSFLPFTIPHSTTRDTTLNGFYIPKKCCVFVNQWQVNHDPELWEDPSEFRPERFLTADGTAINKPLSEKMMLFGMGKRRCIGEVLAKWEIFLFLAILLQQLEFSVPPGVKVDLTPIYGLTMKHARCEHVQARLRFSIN

Cytochrome P450 2C19 = Cytochrome P450 2C19 (Homo sapiens, UniProt P33261); assay: Inhibition of CYP2C19 (unknown origin); type: ADME
Sequence of Cytochrome P450 2C19 (P33261 whole entry): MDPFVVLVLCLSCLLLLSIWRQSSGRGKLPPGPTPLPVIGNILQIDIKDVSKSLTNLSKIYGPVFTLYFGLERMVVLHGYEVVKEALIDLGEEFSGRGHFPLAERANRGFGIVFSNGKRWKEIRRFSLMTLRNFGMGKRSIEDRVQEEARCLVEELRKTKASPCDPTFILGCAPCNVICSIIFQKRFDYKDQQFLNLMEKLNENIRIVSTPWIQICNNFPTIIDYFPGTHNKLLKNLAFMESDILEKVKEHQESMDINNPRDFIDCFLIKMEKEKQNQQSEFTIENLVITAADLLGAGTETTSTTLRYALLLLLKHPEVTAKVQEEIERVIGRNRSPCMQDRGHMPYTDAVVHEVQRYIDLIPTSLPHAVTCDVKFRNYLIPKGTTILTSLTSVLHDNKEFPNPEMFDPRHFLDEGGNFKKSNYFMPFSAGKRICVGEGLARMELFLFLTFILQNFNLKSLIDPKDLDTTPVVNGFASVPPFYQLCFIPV

Vero [11] = assay: Cytotoxicity against African green monkey Vero cells; type: cell-based; conditions: chlorocebus sabaeus
Mus musculus [12] = assay: Toxicity in C57BL/6 mouse infected with Mycobacterium tuberculosis H37Rv at 30 mg/kg, po for 8 consecutive days starting from day 1 post infection; type: organism-based; conditions: in vivo

Compound: NC(=O)c1sc(CN2CCOCC2)cc1OCCc1ccccc1
- intrinsic clearance [1]: 3 mL/min/g

Compound: COCCN(C)c1cc(OCCc2ccccc2)c(C(N)=O)s1
- MIC90 [2]: > 20 µM
- pIC50 (Vero [3]): < 4.00
- intrinsic clearance [1]: 28 mL/min/g

Compound: NC(=O)c1sc(N2CCOCC2)cc1CCCc1ccc(F)cc1
- MIC90 [2]: 0.9 µM (≈ 0.314 µg/mL)
- pIC50 (Vero [3]): < 4.00
- intrinsic clearance [1]: 13 mL/min/g

Compound: COc1cccc(CCOc2cc(N3CCOCC3)sc2C(N)=O)c1
- intrinsic clearance [1]: 10 mL/min/g

Compound: CO[C@H]1/C=C/O[C@@]2(C)Oc3c(C)c(O)c4c(O)c(c(/C=N/N5CCN(C)CC5)c(O)c4c3C2=O)NC(=O)/C(C)=C\C=C\[C@H](C)[C@H](O)[C@@H](C)[C@@H](O)[C@@H](C)[C@H](OC(C)=O)[C@@H]1C
- inhibition [4]: Active

Compound: COc1ccccc1CCOc1cc(N2CCOCC2)sc1C(N)=O
- intrinsic clearance [1]: 26 mL/min/g

Compound: CCc1nc2ccc(Cl)cn2c1C(=O)NCc1ccc(N2CCC(c3ccc(OC(F)(F)F)cc3)CC2)cc1
- inhibition [4]: Active

Compound: NC(=O)c1sc(-n2nccn2)cc1OCCc1ccccc1
- intrinsic clearance [1]: 30 mL/min/g

Compound: CC1(COc2cc(N3CCOCC3)sc2C(N)=O)COC1
- AUC (Mus musculus [5]): 980000 ng·min/mL

Compound: CNC(=O)c1sc(N2CC3CC2CO3)cc1OCCc1ccccc1 (stereo not drawn)
- intrinsic clearance [1]: 13 mL/min/g

Compound: NC(=O)c1sc(N2CCOCC2)cc1OCCc1ccc(OC(F)(F)F)cc1
- MIC90 [2]: 0.2 to 0.24 µM (≈ 0.0833 to 0.0999 µg/mL)
- Drug metabolism (Mus musculus [6]): Metabolite_Detected
- Drug metabolism (Mus musculus [7]): Metabolite_Detected
- Activity (Mus musculus [8]): Non-Toxic
- inhibition [9]: Dose-dependent effect

Compound: CON(C)C(=O)c1sc(N2CCOCC2)cc1OCCc1ccccc1
- pIC50 (Vero [3]): 4.11

Compound: NC(=O)c1sc(N2CCOCC2)cc1OCCc1cccc(F)c1
- intrinsic clearance [1]: 18 mL/min/g
- inhibition [9]: Dose-dependent effect

Compound: CCOC(=O)NC(=O)c1sc(N2CCOCC2)cc1OCCc1ccccc1
- intrinsic clearance [1]: 1 mL/min/g

Compound: COC(=O)c1sc(N2CCOCC2)cc1OCCc1ccccc1
- intrinsic clearance [1]: 50 mL/min/g

Compound: NC(=O)c1ccc(N2CCOCC2)cc1OCCc1ccccc1
- intrinsic clearance [1]: 12 mL/min/g

Compound: NC(O)C1SC(N2CCOCC2)CC1OCC(F)(F)C1CCCCC1 (stereo not drawn)
- MIC90 [2]: > 20 µM
- pIC50 (Vero [3]): 4.02
- intrinsic clearance [1]: 19 mL/min/g

Compound: NC(=O)c1sc(N2CCOCC2)cc1OCc1ccccc1
- intrinsic clearance [1]: 14 mL/min/g

Compound: NC(=O)c1sc(N2CCOCC2)cc1OCCc1ccccc1
- MIC90 [2]: 0.72 to 0.8 µM (≈ 0.239 to 0.266 µg/mL)
- CLH [10]: 3.5 mL/min/g
- INH (Cytochrome P450 2D6): 5 µM
- INH (Cytochrome P450 2C9): 5.1 µM
- INH (Cytochrome P450 1A2): < 5 µM
- INH (Cytochrome P450 2C19): 5.9 µM
- Activity (Vero [11]): > 100 µM
- AUC (Mus musculus [5]): 29000 ng·min/mL
- inhibition [9]: Dose-dependent effect

Compound: CC1COCCN1c1cc(OCCc2ccccc2)c(C(N)=O)s1 (stereo not drawn)
- MIC90 [2]: > 20 µM
- pIC50 (Vero [3]): 4.11
- intrinsic clearance [1]: 11 mL/min/g

Compound: COc1ccc(CCOc2cc(N3CCOCC3)sc2C(N)=O)cc1
- MIC90 [2]: 0.6 to 0.63 µM (≈ 0.217 to 0.228 µg/mL)

Compound: O=C(NO)c1sc(N2CCOCC2)cc1OCCc1ccccc1
- intrinsic clearance [1]: 6 mL/min/g

Compound: NC(=O)c1sc(N2CCOCC2=O)cc1OCCc1ccccc1
- intrinsic clearance [1]: 7 mL/min/g

Compound: COc1c(N2C[C@@H]3CCCN[C@@H]3C2)c(F)cc2c(=O)c(C(=O)O)cn(C3CC3)c12 [MOXIFLOXACIN]
- Activity (Mus musculus [12]): Non-Toxic

Compound: NC(=O)c1sc(N2CCOCC2)cc1OCCN1CCOCC1
- intrinsic clearance [1]: 0.9 mL/min/g

Compound: CNC(=O)c1sc(N2CCOCC2)cc1OCCc1ccccc1
- intrinsic clearance [1]: 36 mL/min/g
- inhibition [9]: Dose-dependent effect
